Reference: paper PMC3217166 (Toxicology in vitro : an international journal published in …, 2011)
≈ marks a conversion by molar mass, not a printed value. Where “and” joins values, the source holds several entries; their conditions need not be identical. Equal entries are not always repeated. Where two headings read alike, the source gives them in different places.

Key:
Type in all cases: cell-based, Human
[1] = tested on: TK6 cells; test: Generation of reactive oxygen species; conditions: for level of ROS generated: DEHP 234μM, MEHP 196μM (IC50's), cisplatin 13uM
[2] = tested on: TK6 cells; test: Cell viability / IC50 by trypan blue exclusion; conditions: for IC50 (cell viability): same value expressed in mg/L
In short: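 TK6 lymphoblasts were grown in RPMI 1640 with 10% FBS at 37°C, 5% CO2, and subcultured at 1×10^6 cells per 3.5 mL to keep exponential growth. Cells were exposed for 24, 48 or 72 h to test compound at 10–500 μM ([…]). Viability was counted by trypan blue exclusion on an automated cell counter, and the 50% inhibitory concentration was read from the viability curves.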

[3] = tested on: TK6 cells; conditions: DEHP 234μM, MEHP 196μM (IC50's), valinomycin 11 uM
[4] = tested on: caspases 3 and 7 in TK6 cells; test: Activation of caspases 3 and 7
[5] = read-out: IC50 (cell viability), 24 hours of exposure
[6] = read-out: IC50 (cell viability), 48 hours of exposure
[7] = read-out: IC50 (cell viability), 72 hours of exposure
[8] = 24 hours exposure, DEHP and MEHP at IC50's, staurosporine 1 uM
[9] = 48 hours exposure, DEHP 234μM, MEHP 196μM (IC50's), staurosporine 1μM

## N.N.[Cl][Pt][Cl] [Cisplatin, cis-diammineplatinum (II) dichloride, reference compound]
[1]; 24 hours exposure
  level of ROS generated: 1348.85 FSU
[1]; 48 hours exposure
  level of ROS generated: 1575.35 FSU

## CCCCC(CC)COC(=O)c1ccccc1C(=O)OCC(CC)CCCC (centres unmarked) [DEHP, diethylhexyl phthalate]
[2]; 48 hours of exposure
  IC50 (cell viability): 91.4 µg/mL (≈ 234 µM)
[2]; 72 hours of exposure
  IC50 (cell viability): 39.06 µg/mL (≈ 100 µM)
[2]; [5]
  IC50: ~250 µM and 250 µM
[2]; [6]
  IC50: 234 µM
[2]; [7]
  IC50: 100 µM
[3]; 24 hours exposure
  mitochondrial membrane permeability: 1100.85 FSU
[3]; 48 hours exposure
  mitochondrial membrane permeability: 2505.58 FSU
[1]; 24 hours exposure
  level of ROS generated: 458.54 FSU
[1]; 48 hours exposure
  level of ROS generated: 793.27 FSU
[4]; [8]
  caspases 3 and 7 activation: 122.13 FSU
[4]; [9]
  caspases 3 and 7 activation: 1406.94 FSU

## CCCCC(CC)COC(=O)c1ccccc1C(=O)O (centres unmarked) [MEHP, monoethylhexyl phthalate]
[2]; 48 hours of exposure
  IC50 (cell viability): 54.55 µg/mL (≈ 196 µM)
[2]; 72 hours of exposure
  IC50 (cell viability): 22.27 µg/mL (≈ 80 µM)
[2]; [5]
  IC50: 250 µM
[2]; [6]
  IC50: 196 µM
[2]; [7]
  IC50: 80 µM
[3]; 24 hours exposure
  mitochondrial membrane permeability: 1630.94 FSU
[3]; 48 hours exposure
  mitochondrial membrane permeability: 2210.09 FSU
[1]; 24 hours exposure
  level of ROS generated: 816.53 FSU
[1]; 48 hours exposure
  level of ROS generated: 1518.75 FSU
[1]; comparison among phthalates at IC50 doses
  ROS production relative to the parent DEHP: twice as much
[4]; [8]
  caspases 3 and 7 activation: 292.80 FSU
[4]; [9]
  caspases 3 and 7 activation: 1209.72 FSU

## CN[C@@H]1C[C@H]2O[C@@](C)([C@@H]1OC)n1c3ccccc3c3c4c(c5c6ccccc6n2c5c31)C(=O)NC4 [Staurosporine, reference compound]
[4]; [8]
  caspases 3 and 7 activation: 1390.92 FSU
[4]; [9]
  caspases 3 and 7 activation: 1322.55 FSU

## CC(C)[C@@H]1NC(=O)[C@H](C)OC(=O)[C@@H](C(C)C)NC(=O)[C@@H](C(C)C)OC(=O)[C@H](C(C)C)NC(=O)[C@H](C)OC(=O)[C@@H](C(C)C)NC(=O)[C@@H](C(C)C)OC(=O)[C@H](C(C)C)NC(=O)[C@H](C)OC(=O)[C@@H](C(C)C)NC(=O)[C@@H](C(C)C)OC1=O [valinomycin, Valinomycin, reference compound]
[3]; 24 hours exposure
  mitochondrial membrane permeability: 1079.18 FSU
[3]; 48 hours exposure
  mitochondrial membrane permeability: 2327.65 FSU
